Data published in ChEMBL document CHEMBL1649552 (2009).
In brackets after ≈: the same amount, converted by molar mass.

Tests used:
Format in all cases: functional
Staphylococcus aureus [1] = test: Antibacterial activity against methicillin-susceptible Staphylococcus aureus by CLSI M100-S17 method
Staphylococcus aureus [2] = test: Antibacterial activity against methicillin-susceptible Staphylococcus aureus assessed as susceptible isolates by CLSI M100-S17 method
Staphylococcus aureus [3] = test: Antibacterial activity against methicillin-susceptible Staphylococcus aureus assessed as intermediate isolates by CLSI M100-S17 method
Staphylococcus aureus [4] = test: Antibacterial activity against methicillin-resistant Staphylococcus aureus by CLSI M100-S17 method
[5] = tested on: Staphylococcus epidermidis; test: Antibacterial activity against methicillin-susceptible Staphylococcus epidermidis by CLSI M100-S17 method
[6] = tested on: Staphylococcus epidermidis; test: Antibacterial activity against methicillin-susceptible Staphylococcus epidermidis assessed as susceptible isolates by CLSI M100-S17 method
[7] = tested on: Staphylococcus epidermidis; test: Antibacterial activity against methicillin-susceptible Staphylococcus epidermidis assessed as intermediate isolates by CLSI M100-S17 method
[8] = tested on: Staphylococcus epidermidis; test: Antibacterial activity against methicillin-resistant Staphylococcus epidermidis by CLSI M100-S17 method
Streptococcus pneumoniae [9] = test: Antibacterial activity against Streptococcus pneumoniae by CLSI M100-S17 method
Streptococcus pneumoniae [10] = test: Antibacterial activity against Streptococcus pneumoniae assessed as susceptible isolates by CLSI M100-S17 method
Summary of the method: (§1)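 CLSI broth microdilution on clinical isolates, using frozen in-house-prepared panels of test and comparator agents. MICs were read after 20 to 24 h incubation at 35°C in ambient air. Susceptible/intermediate categories were assigned by CLSI M100-S17 guidelines.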

Streptococcus pyogenes [11] = test: Antibacterial activity against Streptococcus pyogenes by CLSI M100-S17 method
Streptococcus pyogenes [12] = test: Antibacterial activity against Streptococcus pyogenes assessed as susceptible isolates by CLSI M100-S17 method; summary of the method: as §1
Streptococcus agalactiae [13] = test: Antibacterial activity against Streptococcus agalactiae by CLSI M100-S17 method
Streptococcus agalactiae [14] = test: Antibacterial activity against Streptococcus agalactiae assessed as susceptible isolates by CLSI M100-S17 method; summary of the method: as §1
Enterococcus faecalis [15] = test: Antibacterial activity against Enterococcus faecalis by CLSI M100-S17 method
Enterococcus faecalis [16] = test: Antibacterial activity against Enterococcus faecalis assessed as susceptible isolates by CLSI M100-S17 method
Enterococcus faecalis [17] = test: Antibacterial activity against Enterococcus faecalis assessed as intermediate isolates by CLSI M100-S17 method
Enterococcus faecalis [18] = test: Antibacterial activity against Enterococcus faecalis assessed as resistant isolates by CLSI M100-S17 method
Enterococcus faecium [19] = test: Antibacterial activity against Enterococcus faecium by CLSI M100-S17 method
Enterococcus faecium [20] = test: Antibacterial activity against Enterococcus faecium assessed as susceptible isolates by CLSI M100-S17 method
Enterococcus faecium [21] = test: Antibacterial activity against Enterococcus faecium assessed as intermediate isolates by CLSI M100-S17 method
Enterococcus faecium [22] = test: Antibacterial activity against Enterococcus faecium assessed as resistant isolates by CLSI M100-S17 method
Escherichia coli [23] = test: Antibacterial activity against Escherichia coli by CLSI M100-S17 method
Escherichia coli [24] = test: Antibacterial activity against Escherichia coli assessed as susceptible isolates by CLSI M100-S17 method
Escherichia coli [25] = test: Antibacterial activity against Escherichia coli assessed as intermediate isolates by CLSI M100-S17 method
Klebsiella pneumoniae [26] = test: Antibacterial activity against Klebsiella pneumoniae by CLSI M100-S17 method
Klebsiella pneumoniae [27] = test: Antibacterial activity against Klebsiella pneumoniae assessed as susceptible isolates by CLSI M100-S17 method
Klebsiella pneumoniae [28] = test: Antibacterial activity against Klebsiella pneumoniae assessed as intermediate isolates by CLSI M100-S17 method
Klebsiella oxytoca [29] = test: Antibacterial activity against Klebsiella oxytoca by CLSI M100-S17 method
Klebsiella oxytoca [30] = test: Antibacterial activity against Klebsiella oxytoca assessed as susceptible isolates by CLSI M100-S17 method
Klebsiella oxytoca [31] = test: Antibacterial activity against Klebsiella oxytoca assessed as intermediate isolates by CLSI M100-S17 method
Enterobacter cloacae [32] = test: Antibacterial activity against Enterobacter cloacae by CLSI M100-S17 method
Enterobacter cloacae [33] = test: Antibacterial activity against Enterobacter cloacae assessed as susceptible isolates by CLSI M100-S17 method
Enterobacter cloacae [34] = test: Antibacterial activity against Enterobacter cloacae assessed as intermediate isolates by CLSI M100-S17 method
Proteus mirabilis [35] = test: Antibacterial activity against Proteus mirabilis by CLSI M100-S17 method
Proteus mirabilis [36] = test: Antibacterial activity against Proteus mirabilis assessed as susceptible isolates by CLSI M100-S17 method
Proteus mirabilis [37] = test: Antibacterial activity against Proteus mirabilis assessed as intermediate isolates by CLSI M100-S17 method
Serratia marcescens [38] = test: Antibacterial activity against Serratia marcescens by CLSI M100-S17 method
Serratia marcescens [39] = test: Antibacterial activity against Serratia marcescens assessed as susceptible isolates by CLSI M100-S17 method
Serratia marcescens [40] = test: Antibacterial activity against Serratia marcescens assessed as intermediate isolates by CLSI M100-S17 method
Pseudomonas aeruginosa [41] = test: Antibacterial activity against Pseudomonas aeruginosa by CLSI M100-S17 method
Pseudomonas aeruginosa [42] = test: Antibacterial activity against Pseudomonas aeruginosa assessed as susceptible isolates by CLSI M100-S17 method
Pseudomonas aeruginosa [43] = test: Antibacterial activity against Pseudomonas aeruginosa assessed as intermediate isolates by CLSI M100-S17 method
Pseudomonas aeruginosa [44] = test: Antibacterial activity against Pseudomonas aeruginosa assessed as resistant isolates by CLSI M100-S17 method
[45] = tested on: Stenotrophomonas maltophilia; test: Antibacterial activity against Stenotrophomonas maltophilia by CLSI M100-S17 method
Acinetobacter baumannii [46] = test: Antibacterial activity against Acinetobacter baumannii by CLSI M100-S17 method
Acinetobacter baumannii [47] = test: Antibacterial activity against Acinetobacter baumannii assessed as susceptible isolates by CLSI M100-S17 method
Acinetobacter baumannii [48] = test: Antibacterial activity against Acinetobacter baumannii assessed as intermediate isolates by CLSI M100-S17 method
Acinetobacter baumannii [49] = test: Antibacterial activity against Acinetobacter baumannii assessed as resistant isolates by CLSI M100-S17 method
Moraxella catarrhalis = test: Antibacterial activity against Moraxella catarrhalis by CLSI M100-S17 method

## CC(=O)NC[C@H]1CN(c2ccc(N3CCOCC3)c(F)c2)C(=O)O1 [LINEZOLID]
Staphylococcus aureus [1]
  MIC50: 2 mg/L (≈ 5.93 µM)
  MIC90: 2 mg/L (≈ 5.93 µM)
Staphylococcus aureus [2]
  Activity: 100%
Staphylococcus aureus [3]
  Activity: 0%
Staphylococcus aureus [4]
  MIC50: 2 mg/L (≈ 5.93 µM)
  MIC90: 4 mg/L (≈ 11.9 µM)
[5]
  MIC50: 0.5 mg/L (≈ 1.48 µM)
  MIC90: 1 mg/L (≈ 2.96 µM)
[6]
  Activity: 100%
[7]
  Activity: 0%
[8]
  MIC50: 1 mg/L (≈ 2.96 µM)
  MIC90: 1 mg/L (≈ 2.96 µM)
Streptococcus pneumoniae [9]
  MIC50: 0.5 mg/L (≈ 1.48 µM)
  MIC90: 1 mg/L (≈ 2.96 µM)
Streptococcus pneumoniae [10]
  Activity: 100%
Streptococcus pyogenes [11]
  MIC50: 1 mg/L (≈ 2.96 µM)
  MIC90: 1 mg/L (≈ 2.96 µM)
Streptococcus pyogenes [12]
  Activity: 100%
Streptococcus agalactiae [13]
  MIC50: 1 mg/L (≈ 2.96 µM)
  MIC90: 1 mg/L (≈ 2.96 µM)
Streptococcus agalactiae [14]
  Activity: 100%
Enterococcus faecalis [15]
  MIC50: 2 mg/L (≈ 5.93 µM)
  MIC90: 2 mg/L (≈ 5.93 µM)
Enterococcus faecalis [16]
  Activity: 98.7%
Enterococcus faecalis [17]
  Activity: 1.3%
Enterococcus faecalis [18]
  Activity: 0%
Enterococcus faecium [19]
  MIC50: 2 mg/L (≈ 5.93 µM)
  MIC90: 2 mg/L (≈ 5.93 µM)
Enterococcus faecium [20]
  Activity: 91.4%
Enterococcus faecium [21]
  Activity: 8.6%
Enterococcus faecium [22]
  Activity: 0%

## C[C@@H](O)[C@H]1C(=O)N2C(C(=O)O)=C(S[C@@H]3CN[C@H](C(=O)N(C)C)C3)[C@H](C)[C@H]12 [MEROPENEM]
Escherichia coli [23]
  MIC50: ≤ 0.06 mg/L
  MIC90: ≤ 0.06 mg/L
Escherichia coli [24]
  Activity: 100%
Escherichia coli [25]
  Activity: 0%
Klebsiella pneumoniae [26]
  MIC50: ≤ 0.06 mg/L
  MIC90: ≤ 0.06 mg/L
Klebsiella pneumoniae [27]
  Activity: 100%
Klebsiella pneumoniae [28]
  Activity: 0%
Klebsiella oxytoca [29]
  MIC50: ≤ 0.06 mg/L
  MIC90: ≤ 0.06 mg/L
Klebsiella oxytoca [30]
  Activity: 100%
Klebsiella oxytoca [31]
  Activity: 0%
Enterobacter cloacae [32]
  MIC50: ≤ 0.06 mg/L
  MIC90: ≤ 0.06 mg/L
Enterobacter cloacae [33]
  Activity: 100%
Enterobacter cloacae [34]
  Activity: 0%
Proteus mirabilis [35]
  MIC50: ≤ 0.06 mg/L
  MIC90: ≤ 0.06 mg/L
Proteus mirabilis [36]
  Activity: 100%
Proteus mirabilis [37]
  Activity: 0%
Serratia marcescens [38]
  MIC50: ≤ 0.06 mg/L
  MIC90: ≤ 0.06 mg/L
Serratia marcescens [39]
  Activity: 100%
Serratia marcescens [40]
  Activity: 0%
Pseudomonas aeruginosa [41]
  MIC50: 0.5 mg/L (≈ 1.3 µM)
  MIC90: 8 mg/L (≈ 20.9 µM)
Pseudomonas aeruginosa [42]
  Activity: 87.8%
Pseudomonas aeruginosa [43]
  Activity: 4.1%
Pseudomonas aeruginosa [44]
  Activity: 8.1%
[45]
  MIC50: > 64 mg/L
  MIC90: > 64 mg/L
Acinetobacter baumannii [46]
  MIC50: 0.5 mg/L (≈ 1.3 µM)
  MIC90: 4 mg/L (≈ 10.4 µM)
Acinetobacter baumannii [47]
  Activity: 92%
Acinetobacter baumannii [48]
  Activity: 0%
Acinetobacter baumannii [49]
  Activity: 8%
Moraxella catarrhalis
  MIC: ≤ 0.06 mg/L
  MIC50: ≤ 0.06 mg/L
  MIC90: ≤ 0.06 mg/L
